According to ChEMBL document CHEMBL4152188, “Design, synthesis and biological evaluation of C(4) substituted monobactams as antibacterial agents against multidrug-resistant Gram-negative bacteria” (Eur J Med Chem, 2018):
Values after ≈ are worked out from the molar mass of the structure shown.

Columns and labels:
Type in all cases: functional
Escherichia coli [1] = assay: Antibacterial activity against extended-spectrum beta-lactamase producing Escherichia coli isolate 212648 after 18 hrs by CLSI broth microdilution method; details: isolate 212648, 18 h
Escherichia coli [2] = assay: Selectivity index, ratio of MIC for against extended-spectrum beta-lactamase producing Escherichia coli isolate 208687 to MIC for extended-spectrum beta-lactamase producing Escherichia coli isolate 208687 in presence of BPL
Escherichia coli [3] = assay: Antibacterial activity against Escherichia coli isolate 210737 after 18 hrs by CLSI broth microdilution method; details: isolate 210737, 18 h
Escherichia coli [4] = assay: Antibacterial activity against extended-spectrum beta-lactamase producing Escherichia coli isolate 208687 after 18 hrs by CLSI broth microdilution method; details: isolate 208687, 18 h
Escherichia coli [5] = assay: Antibacterial activity against extended-spectrum beta-lactamase producing Escherichia coli isolate 208687 after 18 hrs in presence of BPL by CLSI broth microdilution method; details: isolate 208687, 18 h
Summary of the method: (§1)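 CLSI broth microdilution against clinical isolates (ESBL E. coli, KPC-2 MDR K. pneumoniae, IMP-4 MDR P. aeruginosa; five per species). Iron limitation: Mueller-Hinton broth supplemented with 16 mg/liter 2,2'-bipyridyl to complex iron and induce iron uptake systems. Read-out: MIC.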

Escherichia coli [6] = assay: Antibacterial activity against Escherichia coli isolate 210737 after 18 hrs in presence of BPL by CLSI broth microdilution method; details: isolate 210737, 18 h; summary of the method: as §1
Escherichia coli [7] = assay: Selectivity index, ratio of MIC for against Escherichia coli isolate 210737 to MIC for Escherichia coli isolate 210737 in presence of BPL
Escherichia coli [8] = assay: Antibacterial activity against extended-spectrum beta-lactamase producing Escherichia coli isolate 212648 after 18 hrs in presence of BPL by CLSI broth microdilution method; details: isolate 212648, 18 h; summary of the method: as §1
Escherichia coli [9] = assay: Selectivity index, ratio of MIC for against extended-spectrum beta-lactamase producing Escherichia coli isolate 212648 to MIC for extended-spectrum beta-lactamase producing Escherichia coli isolate 212648 in presence of BPL
Escherichia coli [10] = assay: Antibacterial activity against extended-spectrum beta-lactamase producing Escherichia coli isolate 209285 after 18 hrs by CLSI broth microdilution method; details: isolate 209285, 18 h
Escherichia coli [11] = assay: Antibacterial activity against extended-spectrum beta-lactamase producing Escherichia coli isolate 209285 after 18 hrs in presence of BPL by CLSI broth microdilution method; details: isolate 209285, 18 h; summary of the method: as §1
Escherichia coli [12] = assay: Selectivity index, ratio of MIC for against extended-spectrum beta-lactamase producing Escherichia coli isolate 209285 to MIC for extended-spectrum beta-lactamase producing Escherichia coli isolate 209285 in presence of BPL
Escherichia coli [13] = assay: Antibacterial activity against extended-spectrum beta-lactamase producing Escherichia coli isolate 106342 after 18 hrs by CLSI broth microdilution method; details: isolate 106342, 18 h
Escherichia coli [14] = assay: Antibacterial activity against extended-spectrum beta-lactamase producing Escherichia coli isolate 106342 after 18 hrs in presence of BPL by CLSI broth microdilution method; details: isolate 106342, 18 h; summary of the method: as §1
Escherichia coli [15] = assay: Selectivity index, ratio of MIC for against extended-spectrum beta-lactamase producing Escherichia coli isolate 106342 to MIC for extended-spectrum beta-lactamase producing Escherichia coli isolate 106342 in presence of BPL
Klebsiella pneumoniae [16] = assay: Antibacterial activity against KPC-2 producing Klebsiella pneumoniae isolate 212423 after 18 hrs by CLSI broth microdilution method; details: isolate 212423, 18 h
Klebsiella pneumoniae [17] = assay: Antibacterial activity against KPC-2 producing Klebsiella pneumoniae isolate 212423 after 18 hrs in presence of BPL by CLSI broth microdilution method; details: isolate 212423, 18 h; summary of the method: as §1
Klebsiella pneumoniae [18] = assay: Selectivity index, ratio of MIC for against KPC-2 producing Klebsiella pneumoniae isolate 212423 to MIC for against KPC-2 producing Klebsiella pneumoniae isolate 212423 in presence of BPL
Klebsiella pneumoniae [19] = assay: Antibacterial activity against KPC-2 producing Klebsiella pneumoniae isolate 209632 after 18 hrs by CLSI broth microdilution method; details: isolate 209632, 18 h
Klebsiella pneumoniae [20] = assay: Antibacterial activity against KPC-2 producing Klebsiella pneumoniae isolate 209632 after 18 hrs in presence of BPL by CLSI broth microdilution method; details: isolate 209632, 18 h; summary of the method: as §1
Klebsiella pneumoniae [21] = assay: Selectivity index, ratio of MIC for against KPC-2 producing Klebsiella pneumoniae isolate 209632 to MIC for against KPC-2 producing Klebsiella pneumoniae isolate 209632 in presence of BPL
Klebsiella pneumoniae [22] = assay: Antibacterial activity against KPC-2 producing Klebsiella pneumoniae isolate 209735 after 18 hrs by CLSI broth microdilution method; details: isolate 209735, 18 h
Klebsiella pneumoniae [23] = assay: Antibacterial activity against KPC-2 producing Klebsiella pneumoniae isolate 209735 after 18 hrs in presence of BPL by CLSI broth microdilution method; details: isolate 209735, 18 h; summary of the method: as §1
Klebsiella pneumoniae [24] = assay: Selectivity index, ratio of MIC for against KPC-2 producing Klebsiella pneumoniae isolate 209735 to MIC for against KPC-2 producing Klebsiella pneumoniae isolate 209735 in presence of BPL
Klebsiella pneumoniae [25] = assay: Antibacterial activity against KPC-2 producing Klebsiella pneumoniae isolate 212232 after 18 hrs by CLSI broth microdilution method; details: isolate 212232, 18 h
Klebsiella pneumoniae [26] = assay: Antibacterial activity against KPC-2 producing Klebsiella pneumoniae isolate 212232 after 18 hrs in presence of BPL by CLSI broth microdilution method; details: isolate 212232, 18 h; summary of the method: as §1
Klebsiella pneumoniae [27] = assay: Selectivity index, ratio of MIC for against KPC-2 producing Klebsiella pneumoniae isolate 212232 to MIC for against KPC-2 producing Klebsiella pneumoniae isolate 212232 in presence of BPL
Klebsiella pneumoniae [28] = assay: Antibacterial activity against KPC-2 producing Klebsiella pneumoniae isolate 212229 after 18 hrs by CLSI broth microdilution method; details: isolate 212229, 18 h
Klebsiella pneumoniae [29] = assay: Antibacterial activity against KPC-2 producing Klebsiella pneumoniae isolate 212229 after 18 hrs in presence of BPL by CLSI broth microdilution method; details: isolate 212229, 18 h; summary of the method: as §1
Klebsiella pneumoniae [30] = assay: Selectivity index, ratio of MIC for against KPC-2 producing Klebsiella pneumoniae isolate 212229 to MIC for against KPC-2 producing Klebsiella pneumoniae isolate 212229 in presence of BPL
Pseudomonas aeruginosa [31] = assay: Antibacterial activity against IMP-4 producing Pseudomonas aeruginosa isolate 212886 after 18 hrs by CLSI broth microdilution method; details: isolate 212886, 18 h
Pseudomonas aeruginosa [32] = assay: Antibacterial activity against IMP-4 producing Pseudomonas aeruginosa isolate 212886 after 18 hrs in presence of BPL by CLSI broth microdilution method; details: isolate 212886, 18 h; summary of the method: as §1
Pseudomonas aeruginosa [33] = assay: Selectivity index, ratio of MIC for against IMP-4 producing Pseudomonas aeruginosa isolate 212886 to MIC for against IMP-4 producing Pseudomonas aeruginosa isolate 212886 in presence of BPL
Pseudomonas aeruginosa [34] = assay: Antibacterial activity against IMP-4 producing Pseudomonas aeruginosa isolate 209471 after 18 hrs by CLSI broth microdilution method; details: isolate 209471, 18 h
Pseudomonas aeruginosa [35] = assay: Antibacterial activity against IMP-4 producing Pseudomonas aeruginosa isolate 209471 after 18 hrs in presence of BPL by CLSI broth microdilution method; details: isolate 209471, 18 h; summary of the method: as §1
Pseudomonas aeruginosa [36] = assay: Selectivity index, ratio of MIC for against IMP-4 producing Pseudomonas aeruginosa isolate 209471 to MIC for against IMP-4 producing Pseudomonas aeruginosa isolate 209471 in presence of BPL
Pseudomonas aeruginosa [37] = assay: Antibacterial activity against IMP-4 producing Pseudomonas aeruginosa isolate 208247 after 18 hrs by CLSI broth microdilution method; details: isolate 208247, 18 h
Pseudomonas aeruginosa [38] = assay: Antibacterial activity against IMP-4 producing Pseudomonas aeruginosa isolate 208247 after 18 hrs in presence of BPL by CLSI broth microdilution method; details: isolate 208247, 18 h; summary of the method: as §1
Pseudomonas aeruginosa [39] = assay: Selectivity index, ratio of MIC for against IMP-4 producing Pseudomonas aeruginosa isolate 208247 to MIC for against IMP-4 producing Pseudomonas aeruginosa isolate 208247 in presence of BPL
Pseudomonas aeruginosa [40] = assay: Antibacterial activity against IMP-4 producing Pseudomonas aeruginosa isolate 209321 after 18 hrs by CLSI broth microdilution method; details: isolate 209321, 18 h
Pseudomonas aeruginosa [41] = assay: Antibacterial activity against IMP-4 producing Pseudomonas aeruginosa isolate 209321 after 18 hrs in presence of BPL by CLSI broth microdilution method; details: isolate 209321, 18 h; summary of the method: as §1
Pseudomonas aeruginosa [42] = assay: Selectivity index, ratio of MIC for against IMP-4 producing Pseudomonas aeruginosa isolate 209321 to MIC for against IMP-4 producing Pseudomonas aeruginosa isolate 209321 in presence of BPL
Pseudomonas aeruginosa [43] = assay: Antibacterial activity against IMP-4 producing Pseudomonas aeruginosa isolate 207272 after 18 hrs by CLSI broth microdilution method; details: isolate 207272, 18 h
Pseudomonas aeruginosa [44] = assay: Antibacterial activity against IMP-4 producing Pseudomonas aeruginosa isolate 207272 after 18 hrs in presence of BPL by CLSI broth microdilution method; details: isolate 207272, 18 h; summary of the method: as §1
Pseudomonas aeruginosa [45] = assay: Selectivity index, ratio of MIC for against IMP-4 producing Pseudomonas aeruginosa isolate 207272 to MIC for against IMP-4 producing Pseudomonas aeruginosa isolate 207272 in presence of BPL

MIC (Escherichia coli [1]): 8 µg/mL (≈ 12.8 µM)
MIC (Escherichia coli [3]): 2 µg/mL (≈ 3.19 µM)
MIC (Escherichia coli [4]): 8 µg/mL (≈ 12.8 µM)
MIC (Escherichia coli [5]): 2 µg/mL
MIC (Escherichia coli [6]): 2 µg/mL
MIC (Escherichia coli [8]): 2 µg/mL
MIC (Escherichia coli [10]): 8 µg/mL (≈ 12.8 µM)
MIC (Escherichia coli [11]): 4 µg/mL
MIC (Escherichia coli [13]): 8 µg/mL (≈ 12.8 µM)
MIC (Escherichia coli [14]): 4 µg/mL
MIC (Klebsiella pneumoniae [16]): 2 µg/mL (≈ 3.19 µM)
MIC (Klebsiella pneumoniae [17]): 0.5 µg/mL
MIC (Klebsiella pneumoniae [19]): 0.5 µg/mL (≈ 0.798 µM)
MIC (Klebsiella pneumoniae [20]): 0.125 µg/mL
MIC (Klebsiella pneumoniae [22]): 2 µg/mL (≈ 3.19 µM)
MIC (Klebsiella pneumoniae [23]): 0.25 µg/mL
MIC (Klebsiella pneumoniae [25]): 2 µg/mL (≈ 3.19 µM)
MIC (Klebsiella pneumoniae [26]): 0.125 µg/mL
MIC (Klebsiella pneumoniae [28]): 1 µg/mL (≈ 1.6 µM)
MIC (Klebsiella pneumoniae [29]): 0.25 µg/mL
MIC (Pseudomonas aeruginosa [31]): > 64 µg/mL
MIC (Pseudomonas aeruginosa [32]): 32 µg/mL
MIC (Pseudomonas aeruginosa [34]): 32 µg/mL (≈ 51.1 µM)
MIC (Pseudomonas aeruginosa [35]): 32 µg/mL
MIC (Pseudomonas aeruginosa [37]): 32 µg/mL (≈ 51.1 µM)
MIC (Pseudomonas aeruginosa [38]): 32 µg/mL
MIC (Pseudomonas aeruginosa [40]): 32 µg/mL (≈ 51.1 µM)
MIC (Pseudomonas aeruginosa [41]): 32 µg/mL
MIC (Pseudomonas aeruginosa [43]): 32 µg/mL (≈ 51.1 µM)
MIC (Pseudomonas aeruginosa [44]): 32 µg/mL
Compound: CC(C)C(O/N=C(\C(=O)N[C@@H]1C(=O)N(S(=O)(=O)O)[C@@H]1COS(=O)(=O)O)c1csc(N)n1)c1cc(=O)c(O)cn1O (stereo not given in full)
Selectivity Index (Escherichia coli [2]): 4
Selectivity Index (Escherichia coli [7]): 1
Selectivity Index (Escherichia coli [9]): 4
Selectivity Index (Escherichia coli [12]): 2
Selectivity Index (Escherichia coli [15]): 2
Selectivity Index (Klebsiella pneumoniae [18]): 4
Selectivity Index (Klebsiella pneumoniae [21]): 4
Selectivity Index (Klebsiella pneumoniae [24]): 8
Selectivity Index (Klebsiella pneumoniae [27]): 16
Selectivity Index (Klebsiella pneumoniae [30]): 4
Selectivity Index (Pseudomonas aeruginosa [33]): >2
Selectivity Index (Pseudomonas aeruginosa [36]): 1
Selectivity Index (Pseudomonas aeruginosa [39]): 1
Selectivity Index (Pseudomonas aeruginosa [42]): 1
Selectivity Index (Pseudomonas aeruginosa [45]): 1
